Compound activity from PubChem.
BB579 growth dn – chemicals that inhibit yeast BB579 growth in restrictive medium (lifespan-shortening candidates); inhibition, % at 10 µM; hit rate 0.51% among 140,000; S. cerevisiae BB579 growth, OD615, 48 h;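 active means inhibition above a set limit, 3 SD over the mean compound inhibition, cut at about 44% in these data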
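Test system: Saccharomyces cerevisiae DeaD strain BB579, replicative lifespan model yeast | Buffer or medium: Restrictive CSMM-D medium | Doses: One dose, 10 µM compound with 0.25% DMSO | Incubation: 48 h exposure, 30 °C | Detection: Culture absorbance at 615 nm | Control set: Amphotericin B at 10 µg/mL as positive control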
RAM network inh – inhibitors of the yeast RAM network | hit rate 1.8% among 190,000 | AID 868 | inhibition, % at 50 µM | S. cerevisiae dse1pr::URA3 reporter, 5-FOA growth OD615, 2 d; analog-sensitive cbk1-as2 kinase mutant strain;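 active means inhibition above a set limit, 3 SD over mean compound inhibition, cut at about 8.4% in these data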;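 further: 0% = DMSO-only wells with no growth and 100% = 10 µM 1-NA-PP1 full growth; inhibition rescues growth on 5-FOA so higher OD means more RAM inhibition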
sdo1 growth – restores growth of sdo1-depleted yeast. S. cerevisiae sdo1-depleted JHY4D growth rescue, OD600 30 h; active compounds read high; pdr5 snq2 efflux-pump mutant strain. hit rate 0.21% among 140,000. z-score at 10 µM;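 active means z-score above 3 at both the 24 hr and the 30 hr optical density reads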;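 further: z-score against mean and SD of all compound wells on the same plate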
Yeast life ext – extends the lifespan of yeast; AID 775; inhibition of the nicotinamide effect, % at 10 µM; S. cerevisiae growth with nicotinamide, OD615; deaD strain in restrictive glucose medium; hit rate 0.68% among 130,000;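 active means inhibition above a set limit, placed 3 SD over the median of all compounds, cut at about 26% in these data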;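 further: 0% = nicotinamide-treated wells and 100% = cells grown without nicotinamide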
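Assay system: engineered S. cerevisiae DeaD replicative-lifespan strain, galactose-grown log-phase cells; Buffer or medium: CSMM-D glucose medium, restrictive; Probe or stimulus: nicotinamide 1.5 mM; Compound: single dose 10 µM compound, 0.25% DMSO; Schedule: 4 h preincubation then 48 h treatment at 30 °C; Technique: OD615 measurement.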
sdo1 rescue conf – confirmation of growth rescue in SDO1-depleted yeast, bone marrow failure | shares compounds with sdo1 growth | S. cerevisiae JHY4D (SDO1-depleted) growth rescue, OD600, 30 h; active compounds read high; efflux-deficient strain, SNQ2 and PDR5 mutated | OD recovery (concentration not given with the values) | hit rate 44% among 440 | AID 949;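 active means yeast growth recovered at 30 hours, either rising with dose fitted slope above 0.001 or with average optical density gain above 0.07, some results past the limit were not filed as active; inactive means growth falling with dose or no effect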;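 further: gain in OD600 from 0 h to 30 h averaged across all seven doses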
RAM efflux-def – RAM network inhibition, efflux-deficient strain. shares compounds with RAM network inh. S. cerevisiae efflux-deficient reporter strain, 5-FOA growth OD615, 2 days. max inhibition, %. 1,200 tested, under 10 active. AID 1305; call rule not given here;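 further: plate controls were vehicle for no effect and reference inhibitor for full effect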
Numbers without * were called inactive; . = no result given. Rows were chosen to be rich in hits. Some 2.7% of all compounds tested hit in one or more screens of this group.

SMILES	BB579 growth dn	RAM network inh	sdo1 growth	Yeast life ext	RAM efflux-def	others
O=C1NC(=S)NC(=O)C1=Cc1cccn1-c1ccc(O)cc1	.	8	.	.	.
CN1C(=O)/C(=C/c2cccn2-c2ccc3ccccc3c2)C(=O)NC1=S	-10	15*	-1.1	49*	4
O=C(O)c1cccc2c1NC(C(=O)O)C1CC(Sc3ccccc3[N+](=O)[O-])C(Cl)C21 (centres undefined)	-18	15*	0.75	-1	7
COc1ccc([N+](=O)[O-])cc1N=Cc1c(O)n(CCc2ccccc2)c(=O)n(C(C)C)c1=O	-36	11*	-0.04	-2	.
Cc1ccc(NP(=O)(Oc2ccccc2F)Oc2ccccc2F)cc1C	-36	17*	-1.4	14	2
Cc1c(N=Nc2c(O)[nH]c(=S)[nH]c2=O)c(=O)n(-c2ccccc2)n1C	-4	0	0.15	-3	.
COc1ccc(CN2CCCC(C(=O)c3sccc3C)C2)cc1O (centres undefined)	.	2	.	.	.
COc1ccccc1OP(=O)(Nc1cccnc1)Oc1ccccc1OC	9	2	1	-1	.
CCOc1ccc2nc(N=Nc3c(O)[nH]c(=S)[nH]c3=O)sc2c1	.	12*	.	.	6
CCOC(=O)c1c(-n2c(C)cc(C=C3C(=O)NC(=S)NC3=O)c2C)sc2c1CCCC2	-71	11*	-2.1	39	.
Cc1cccc(NP(=O)(Oc2ccccc2F)Oc2ccccc2F)c1	-43	16*	-0.96	10	2
CN(C)C=C1C(=O)N(C2CCCCC2)C(=O)N(C2CCCCC2)C1=O	-33	1	-0.13	39*	.
O=P(Nc1ccccc1)(Nc1ccccc1)Oc1ccc(Cl)cc1	6	5	-1.1	-4	.
CCOC(=O)c1cc(CC)sc1/N=C/c1c(O)[nH]c(=S)[nH]c1=O	-19	1	14*	-3	.	sdo1 rescue conf=0.069
Cc1ccc(Cn2cc(C=O)c(-c3ccc(C)cc3)n2)cc1	-18	16*	-0.85	1	1
COc1cccc(NP(=O)(Oc2ccc(Cl)cc2)Oc2ccc(Cl)cc2)c1	-29	15*	-0.58	4	5
FC(F)(F)c1nc(N2CCN(c3ccccc3)CC2)nc2c1CCCCC2	-53	14*	0.1	-7	4
C=CCSC1=N/C(=C\c2cc(OC)c3c(c2)OCO3)C(=O)S1	-35	12*	-0.61	-3	3
COc1ccc(N2C(=O)NC(=O)/C(=C\c3ccc([N+](=O)[O-])s3)C2=O)cc1	.	-1	.	.	.
COc1ccc(-n2cnc3cc(C(=O)N4CCC5(CC4)OCCO5)ccc32)cc1	.	1	.	.	.
COc1ccc(N2C(=O)/C(=C/C=C/c3ccccc3[N+](=O)[O-])C(=O)NC2=S)cc1	.	17*	.	.	2
O=c1[nH]c(=S)[nH]c(O)c1N=Nc1ccc(S(=O)(=O)N2CCc3ccccc32)cc1	.	4	.	.	.
CN1CN(c2cccc([N+](=O)[O-])c2)CN=C1N[N+](=O)[O-]	.	2	.	.	.
CCOP(=O)(OCC)C(NS(=O)(=O)c1ccccc1)C(Cl)(Cl)Cl (centres undefined)	.	0	.	.	.
Cc1ccc(-n2c(O)c(C=NCCC3=CCCCC3)c(=O)[nH]c2=O)cc1	.	4	.	.	.
SMILES	BB579 growth dn	RAM network inh	sdo1 growth	Yeast life ext	RAM efflux-def	others
COc1cccc(C2(O)CCN(Cc3ccncc3)CC2)c1	.	4	.	.	.
CC(C)(C)NC(=S)N1CCn2cccc2C1c1cccnc1 (centres undefined)	.	1	.	.	.
Oc1ccccc1/C=N/NP(=S)(c1ccccc1)c1ccccc1	.	8.6*	.	.	.
COCCNCCOc1ccc(C(C)(C)c2ccccc2)cc1	-30	1	-0.53	3	.
c1ccc(-c2ccc(-c3n(-c4ccccn4)c4ccccc4[n+]3-c3ccccn3)cc2)cc1	.	3	.	.	.
COc1ccccc1Cn1c(SCC(=O)C(C)(C)C)nc2cc(C(=O)N3CCC4(CC3)OCCO4)ccc2c1=O	.	11*	.	.	.
Cc1ccc(N2C(=O)NC(=O)/C(=C\c3cc(C)n(-c4sc5c(c4C#N)CCCC5)c3C)C2=O)cc1	-48	4	-1.6	-1	.
COCCCN1CCN(c2nnc3n2-c2sc(Br)cc2C(c2ccccc2Cl)=NC3)CC1	-26	0	1.3	50*	.
